Results reported in article PMC10681497 (CPT: Pharmacometrics & Systems Pharmacology, 2023).
Like-named read-outs stand apart in the source and are kept apart here.

Assays:
OCT2 = details: read-out: IC50, OCT2; cited from earlier work
Population PK analysis = format: in vivo, human
Outline: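 A prior two‑compartment NONMEM model was refined, keeping its interindividual random effects. Covariates were tested on CL/F, Vc/F (age, body weight), Vp/F (body weight) and Ka (sex, fasting, PPI, H2B). Selection used stepwise forward addition (p 0.05) and backward elimination (p 0.005) by likelihood ratio test. Evaluation used nonparametric bootstrap and prediction‑corrected VPC.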

[1] = system: serum phosphate concentration; assay: Exposure-response Emax model of serum phosphate change from baseline; set-up: species or system human; details: in vivo
Outline: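 Serum phosphate was measured in serum chemistry in 300 pooled monotherapy patients from FIGHT‑101, ‑102 and ‑202. The change from baseline was the mean of C1D8 and C1D15. A three‑parameter Emax nonlinear model related this change to model‑derived AUCss, with baseline serum phosphate as a covariate. Parameters were the maximum change (Emax) and the exposure giving 50% of the maximum increase.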

[2] = previously characterized; cited from earlier work
[3] = Simulated steady-state exposure; details: human, plasma, oral, 13.5 mg
Outline: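 Each patient's dense steady‑state post hoc concentration‑time profile was simulated from the updated population PK model. Cmax,ss, Cmin,ss and AUCss were then derived by noncompartmental methods, with oral once‑daily dosing of 13.5 mg.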

[4] = system: serum creatinine concentration; assay: Exposure-response Emax model of serum creatinine percent change from baseline; format: in vivo, human
Outline: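 Serum creatinine was measured in routine serum chemistry in 300 pooled monotherapy patients from FIGHT‑101, FIGHT‑102 and FIGHT‑202, using the mean of C1D8 and C1D15. A three‑parameter Emax nonlinear model related percent change from baseline to AUCss. Emax is the maximum change, with a half‑maximal exposure term. For prediction, AUCss was the mean post hoc value at 13.5 mg q.d. and was dose‑scaled for 6, 9 and 20 mg.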

MATE1 = details: read-out: IC50, MATE1; cited from earlier work
[5] = system: patients with CCA with FGFR2 fusions/re‐arrangements; details: for Median PFS: 13.5 mg once daily
[6] = cited from earlier work
[7] = previously characterized; cited from earlier work; remark: listed apart in the source
[8] = covariate effect, final population PK model
[9] = FIGHT-106, healthy participants, 13.5 mg

With `CCN1C(=O)N(c2c(F)c(OC)cc(OC)c2F)Cc2cnc3[nH]c(CN4CCOCC4)cc3c21` [pemigatinib] as the compound, how does the IC50 (OCT2) read?
Its IC50 is 0.075 µM.

What about the “Reduction in K a with use of PPI” value (Population PK analysis; concomitant PPI vs no PPI) of the same compound?
Its value is 62%.

And the “Body weight on V c/F” value (Population PK analysis; [8])?
The value was 0.842%.

And the “Body weight to V p/F” value (Population PK analysis; [8])?
The value was 1.13%.

And the “H2B antagonist on D1” value (Population PK analysis; [8])?
Its value is −33.4%.

And the “Male sex on CL/F” value (Population PK analysis; [8])?
The value was 26.2%.

What about the “Male sex on K a” value (Population PK analysis; [8]) of the same compound?
The value was −58.3%.

What about the “PPI on K a” value (Population PK analysis; [8]) of the same compound?
Its value is −62.0%.

And the “Phosphate binder on CL/F” value (Population PK analysis; [8])?
Its value is −15.5%.

What about the “D1 (duration of zero-order drug release), population mean” value (Population PK analysis; final population PK model) of the same compound?
The value was 0.810 h.

And the “K a (absorption rate constant), population mean” value (Population PK analysis; final population PK model)?
The value was 3.67 h⁻¹.

And the “CL/F (apparent clearance), population mean” value (Population PK analysis; final population PK model, 467 participants)?
The value was 10.7 L/h.

And the “Higher CL/F in men compared with women” value (Population PK analysis; human, in vivo)?
Its value is 26.2%.

What about the “Lower K a in men compared with women” value (Population PK analysis; human, in vivo) of the same compound?
Its value is 58.3%.

What about the “Reduction in D1 with use of H2B” value (Population PK analysis; human, in vivo) of the same compound?
Its value is 33.4%.

And the Vd/F (Population PK analysis; human, plasma, oral)?
Its Vd/F is 118 L.

And the “Reduction in CL/F with use of phosphate-binding agents” value (Population PK analysis; users vs nonusers)?
The value was 15.5%.

What about the “Reduction from baseline per 1-mg/dL increase in baseline serum phosphate level” value [1] of the same compound?
Its value is “less than or equal to 0.185 mg/dL”.

What about the Permeability [2] of the same compound?
Its Permeability is “high permeability”.

What about the AUC [3] of the same compound?
The AUC was 2.85 µM·h.

What about the “Estimated percentage change from baseline in serum creatinine concentration” value (shortened to “Estimated percentage change”) ([4]; 6 mg, dose-scaled mean post hoc AUCss) of the same compound?
Its value is 14.2%.

What about the “Estimated percentage change” value ([4]; 9 mg, dose-scaled mean post hoc AUCss) of the same compound?
Its value is 18.3%.

What about the “Estimated percentage change” value ([4]; 13.5 mg q.d., mean post hoc AUCss) of the same compound?
Its value is 22.7%.

And the “Estimated percentage change” value ([4]; 20 mg, dose-scaled mean post hoc AUCss)?
The value was 26.9%.

What about the IC50 (MATE1) of the same compound?
Its IC50 is 1.1 µM.

What about the “Model predicted ORR” value ([5]; 6 mg, model on mean change from baseline in serum phosphate) of the same compound?
Its value is 29.7%.

And the “Model predicted ORR” value ([5]; 9 mg, model on mean change from baseline in serum phosphate)?
The value was 41.4%.

What about the “Model predicted ORR” value ([5]; 13.5 mg, model on AUCss, mean AUCss 2850 h∙nM) of the same compound?
Its value is 45.2%.

What about the “Model predicted ORR” value ([5]; 13.5 mg, model on mean change from baseline in serum phosphate) of the same compound?
Its value is 47.1%.

And the “Model predicted ORR” value ([5]; 20 mg, model on mean change from baseline in serum phosphate)?
The value was 46.8%.

What about the “Median PFS” value ([5]; AUCss first quartile) of the same compound?
The value was 6.93 months.

What about the “Median PFS” value ([5]; AUCss fourth quartile) of the same compound?
Its value is 7.03 months.

And the “Median PFS” value ([5]; AUCss second quartile)?
Its value is 6.93 months.

And the “Median PFS” value ([5]; AUCss third quartile)?
Its value is 9.20 months.

And the “Increase in AUC on co-administration of the H2B ranitidine” value [6, 9]?
The value was 3%.

What about the “Reduction in C max on co-administration of the H2B ranitidine” value [6, 9] of the same compound?
The value was 2%.

What about the “Effect of concomitant PPI esomeprazole on pemigatinib exposure” value ([6]; FIGHT-106) of the same compound?
Its value is “only a modest effect”.

And the pH-dependent solubility [7]?
Its pH-dependent solubility is “poorly soluble at pH > 2”.
